Data published in article PMC5508980 (Molecular nutrition & food research, 2017).

Experiments:
recombinant HDAC6 = target: T1, recombinant HDAC6 (Homo sapiens, UniProt Q9UBN7); test: Recombinant HDAC activity assay; type: biochemical; conditions: 2 h, read-out: % HDAC activity, Class IIb HDACs, 6
T1 sequence (Q9UBN7 1-1215): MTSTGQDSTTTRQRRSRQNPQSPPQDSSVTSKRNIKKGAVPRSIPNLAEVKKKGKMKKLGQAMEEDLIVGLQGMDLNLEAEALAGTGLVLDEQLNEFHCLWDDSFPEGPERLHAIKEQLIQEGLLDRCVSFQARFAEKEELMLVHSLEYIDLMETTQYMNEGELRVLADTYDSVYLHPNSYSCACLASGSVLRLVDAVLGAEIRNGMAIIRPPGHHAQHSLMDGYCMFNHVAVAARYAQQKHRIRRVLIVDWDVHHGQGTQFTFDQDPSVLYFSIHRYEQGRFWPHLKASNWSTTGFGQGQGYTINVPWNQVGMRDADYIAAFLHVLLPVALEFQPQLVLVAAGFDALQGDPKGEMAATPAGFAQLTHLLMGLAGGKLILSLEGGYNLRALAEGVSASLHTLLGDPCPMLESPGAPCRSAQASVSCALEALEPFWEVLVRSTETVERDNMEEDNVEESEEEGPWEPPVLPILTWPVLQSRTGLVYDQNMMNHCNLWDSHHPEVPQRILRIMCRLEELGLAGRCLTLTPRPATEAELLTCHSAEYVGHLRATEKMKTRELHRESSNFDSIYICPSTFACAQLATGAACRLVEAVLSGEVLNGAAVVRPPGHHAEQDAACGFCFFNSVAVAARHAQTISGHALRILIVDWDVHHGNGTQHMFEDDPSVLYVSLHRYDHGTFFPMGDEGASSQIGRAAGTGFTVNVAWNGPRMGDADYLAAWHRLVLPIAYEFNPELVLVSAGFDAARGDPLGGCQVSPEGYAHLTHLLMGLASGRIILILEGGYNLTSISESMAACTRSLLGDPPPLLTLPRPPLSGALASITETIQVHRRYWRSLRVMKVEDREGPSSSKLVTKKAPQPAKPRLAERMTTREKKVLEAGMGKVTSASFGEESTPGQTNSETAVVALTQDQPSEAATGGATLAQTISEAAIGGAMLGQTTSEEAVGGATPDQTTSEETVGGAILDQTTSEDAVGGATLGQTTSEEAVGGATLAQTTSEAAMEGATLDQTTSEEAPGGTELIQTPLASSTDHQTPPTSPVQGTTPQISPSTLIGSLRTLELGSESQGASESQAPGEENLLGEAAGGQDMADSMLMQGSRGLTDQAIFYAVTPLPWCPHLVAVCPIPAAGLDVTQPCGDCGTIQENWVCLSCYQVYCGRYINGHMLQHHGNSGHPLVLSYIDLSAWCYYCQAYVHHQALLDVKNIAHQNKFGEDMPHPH

H9c2 cells = test: Acetyl-H3K9/14 immunoblot of whole cell extract; type: cell-based, rat; conditions: H9c2 myocytes, 50 µM, 2 hours
Summary of the method: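 H9c2 cells were grown in DMEM with 10% FBS and treated at 90% confluence for 2 h with test compound or DMSO, with TSA as positive control. Washed in ice-cold PBS, lysed in PBS pH 7.4 with 0.5% Triton X-100 and 300 mM NaCl plus inhibitors, sonicated and clarified. SDS-PAGE, nitrocellulose, acetyl-H3K9/14 and total H3 antibodies, chemiluminescence; densitometry; ANOVA with Tukey.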

remaining activity at 50 µM (recombinant HDAC6): 38.8%
Structure (SMILES): Cc1cc(O)c2c(c1)C(=O)c1cc(O)cc(O)c1C2=O [Emodin]
acetylation of histone 3 on lysine 9/14 (Ac-H3 K9/14) via immunoblot (H9c2 cells): increased
